Assay results of several laboratories.
Each line is one published result; the experiments were not run side by side.
CYP2C19: Cytochrome P450 2C19 (CYP2C19, Homo sapiens, UniProt P33261)

`CC(C)C[C@H](NC(=O)[C@@H](NC(=O)c1ccc(Cl)cc1)C(C)C)C(=O)N[C@H](C=O)C[C@@H]1CCCNC1=O` gave a CC50 of greater than 100 µM (A549; cell growth or viability, MTT; 24 h).
For `COC(=O)C1CCN(C(=O)c2ccc(NCc3cnc4nc(N)nc(N)c4n3)cc2)CC1`, the inhibition was -23.4% (CYP2C19; enzyme activity, inhibitor, luciferase; 10 µM).
With `CCOC(=O)[C@@](C)(O)[C@@H]1C[C@@H](CO[Si](c2ccccc2)(c2ccccc2)C(C)(C)C)O[C@H]1n1cc(F)c(=O)[nH]c1=O` the CC50 was 236 µM (A549; cell growth or viability, MTT; 42 h).
`COC(=O)C(NC(=O)c1cn(CCCCCF)c2ccccc12)C(C)(C)C` (stereo not drawn) has a Tmax of 2.83 h (male Sprague-Dawley rat, plasma; subcutaneous, 200 µg/kg).
`O=C[C@H](C[C@@H]1CCNC1=O)NC(=O)[C@H](CC1CCCCC1)NC(=O)c1cc2ccccc2[nH]1` has a Cmax of 9770 µg/mL (dog, plasma; intravenous, 4 mg/kg).
For `COc1cc2c(c(OC)c1OC)-c1ccc(OC)c(=O)cc1[C@@H](NC(C)=O)CC2`, the CC50 was 0.024 µM (HFF-1; cell growth or viability, resazurin; 72 h).
With `Cc1ncc2n1-c1ccc(Cl)cc1C(c1ccccc1F)=NC2` the compound remaining was 3% (metabolic stability; beagle dog, hepatocytes; 1 µM, 4 h).
With `CC(C)(C)NC(=O)N[C@H](C(=O)N1C[C@H]2[C@@H]([C@H]1C(=O)NC(CC1CCC1)C(=O)C(N)=O)C2(C)C)C(C)(C)C` (stereo partly drawn) the CC50 was greater than 100 µM (A549; cell growth or viability, neutral red; 48 h).
`C[C@H](NC(=O)/C=C/c1ccccc1)C(=O)N[C@H](C=O)C[C@@H]1CCCNC1=O` has a CC50 of greater than 100 µM (A549; cell growth or viability, MTT; 24 h).
With `CCC[C@@](N)(CO)CCc1ccc(OCCCCCC(C)C)cc1` the Cmax was 69.2 nM (dog, plasma; oral, 2.5 mg/kg).
`N=c1c2c(-c3ccccc3)c(-c3ccccc3)n(Cc3ccccc3)c2ncn1[C@H]1CC[C@H](O)CC1` has a clearance of 1.2 mL/min/kg (male beagle dog, plasma; intravenous, 0.5 mg/kg, single dose).
The CC50 of `CC(C)C[C@H](NC(=O)[C@@H](NC(=O)/C=C/c1ccccc1F)C(C)C)C(=O)N[C@H](C=O)C[C@@H]1CCCNC1=O` is reported as greater than 100 µM (A549; cell growth or viability, MTT; 24 h).
`Cl.Cl.O=C(CCN1CCCCC1)c1ccc(-c2ccc(C(=O)CCN3CCCCC3)cc2)cc1` gave a Tmax of 0.65 h (Sprague-Dawley rat, plasma; oral, 50 mg/kg).
The CC50 of `CC(C)C[C@H](NC(=O)[C@@H](NC(=O)c1ccoc1)C(C)C)C(=O)N[C@H](C=O)C[C@@H]1CCCNC1=O` is reported as greater than 100 µM (A549; cell growth or viability, MTT; 24 h).
`COC(=O)C1CCN(C(=O)c2ccc(N(C)Cc3cnc4nc(N)nc(N)c4n3)cc2)CC1` gave an inhibition of -29.4% (CYP2C19; enzyme activity, inhibitor, luciferase; 10 µM).
`CN1CCCCC1Cn1cc(C(=O)c2cc([N+](=O)[O-])ccc2I)c2ccccc21` (racemic) gave a C0 of 6 mg/L (mouse, plasma; intravenous, 25 mg/kg).
`CC(C)C[C@H](NC(=O)[C@H](CC1CCCCC1)NC(=O)/C=C/c1ccccc1)C(=O)N[C@H](C=O)C[C@@H]1CCCNC1=O` gave a CC50 of greater than 100 µM (A549; cell growth or viability, MTT; 24 h).
`O=S(=O)([O-])c1cccc(P(c2ccccc2)c2ccccc2)c1.[Na+]` gave a CC50 of 189 µg/mL (NIH3T3; cell growth or viability, resazurin; 18 h).
